Bioassay records (PubChem BioAssay)
ALR H2O2 inh = inhibitors of human ALR sulfhydryl oxidase, primary screen, biochemical, H2O2 detection, HRP-luminol luminescence, single point; FAD-linked sulfhydryl oxidase ALR (Homo sapiens), P55789; purified ALR, DTT oxidation; inhibition, % (no concentration beside the values); 290,000 compounds, 3.8% hits;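 active means mean replicate inhibition above about 79%, with every replicate also reaching it, limit read from the data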
Target sequence (P55789 whole entry, looked up): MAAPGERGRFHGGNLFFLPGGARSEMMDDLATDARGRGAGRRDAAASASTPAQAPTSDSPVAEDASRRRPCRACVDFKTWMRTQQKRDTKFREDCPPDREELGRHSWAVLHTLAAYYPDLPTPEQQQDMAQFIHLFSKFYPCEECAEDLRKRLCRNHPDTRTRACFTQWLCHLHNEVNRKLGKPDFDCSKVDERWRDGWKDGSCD
Glyco luc inh = increase of ERlucT glycosylation luciferase signal, primary screen, N-linked glycosylation inhibitor project, D54 ERlucT cells, luminescence, set 2; D54 ERlucT glycosylation luciferase reporter, 24 h; percent of 100 nM tunicamycin response; reporter increase, % at 12.5 µM; 360,000 compounds, 0.23% hits; AID 588692, 2011;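 active means mean luciferase reporter signal, scaled so untreated is 0 and the glycosylation-blocking control 100, at or above a set limit in every replicate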;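 further: luciferase carries N-glycosylation sites so blocking glycosylation raises the light; 0% = median of neutral control wells and 100% = median of 100 nM tunicamycin wells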
T cell modulator = modulators of CD8 T cell-vesicle binding, primary screen, mouse 2C CD8+ T cells, flow cytometry; response (vesicle binding), % at 7 µM; 330,000 compounds, 0.068% hits; AID 2052, 2009; 2C CD8+ T cell-vesicle binding; stronger effect = lower value;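 active means response, share of CD8 T cells binding vesicles, and their 90th percentile fluorescence all below set limits, cut at about 80% in these data, passing the limit was not always enough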;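 further: values below 100% mean blocked vesicle binding to the CD8+ T cells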
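Assay system – 2C mouse CD8+ T cells · Also added – QL9-loaded Drosophila micro-vesicles · Timing – Cell–vesicle co-incubation 1.5 h at 37 °C, staining 20 min on ice · Signal – flow cytometry of vesicle-bound cells · Measure – percent CD8+ FL2 mean versus row control · Controls – Peptide-free naked vesicles (low) and QL9 vesicles with 0.7% DMSO vehicle (high)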
* marks the source's active call; other numbers are inactive results; i = inactive; · = not tested or not shown. Shown is part of a subset that was picked to be rich in hits.

SMILES | ALR H2O2 inh | Glyco luc inh | T cell modulator
CN(C)S(=O)(=O)c1cccc(C(=O)OCC(=O)NC2CCCc3ccccc32)c1 (stereo not given) | -1 | 1 | 292
O=C(O)CN1C(=O)/C(=C/c2ccccc2Cl)Oc2ccccc21 | 4 | -1 | 575
CC(C(=O)NCC(=O)Nc1ccc(F)c(F)c1F)N1CCN(Cc2ccc(C#N)cc2)CC1 (stereo not given) | -3 | -3 | 322
N#Cc1c(-c2ccccc2)nc(SCC(=O)N2c3ccccc3Sc3ccccc32)[nH]c1=O | · | 2 | 223
CC(=O)c1cccc(-n2c(CCC(=O)O)ccc2-c2ccccc2)c1 | 72 | 0 | 216
COc1ccc(NC(=O)CSc2c3c(nc4ccccc24)CCCC3)c(OC)c1 | 100* | 23 | 213
O=C1c2ccc(-c3ccc4c(c3)C(=O)N(CCO)C4=O)cc2C(=O)N1CCO | · | 0 | 383
CCOc1ccc(NC(=O)CSc2nc(NS(=O)(=O)c3ccc(C)cc3)cc(=O)[nH]2)cc1 | · | 3 | ·
O=c1c2ccccc2nc(SCc2nc3ccccc3s2)n1Cc1ccco1 | 87* | -7 | 290
O=C(OCC(=O)N1CCN(C(=O)c2ccco2)CC1)c1cncc(Br)c1 | 1 | 1 | 321
CC1(c2ccc3ccccc3c2)CCC(=O)O1 (stereo not given) | · | 1 | ·
CCOC(=O)C1=C[C@@H](CC)N(S(=O)(=O)c2ccccc2)[C@H]1c1ccccc1 | · | -2 | ·
CC1(C)C=C2C(=NN(c3ccccc3)C(N)=C2C#N)CO1 | · | 7 | 193
Cc1cc2c(s1)Nc1ccccc1N=C2N1CCN(C)CC1 | 94* | -2 | 489
CN1C[C@@H]2[C@@H]3C(=O)N(C)C(=O)[C@@H]3[C@](C)(C1=O)N2C(=O)c1ccc(C(F)(F)F)cc1 | · | 1 | ·
O=C(Nc1ccn(CCCN2CCN(c3ccccn3)CC2)c(=O)n1)OCc1ccccc1 | · | -1 | ·
C[C@@]12C(=O)Nc3ccc(Br)cc3C(=O)N1[C@H]1c3cc(Cl)ccc3OC[C@@H]1[C@@H]2c1ccccc1 | 1 | 17 | 388
CC(=O)N(Cc1cccc(Br)c1)c1ccc(N2CCOCC2)c(Cl)c1 | 2 | -1 | 408
O=C1CSC(c2ccccc2[N+](=O)[O-])N1c1ccccc1 (stereo not given) | 99* | 2 | 255
COC(=O)c1ccc2c(=O)[nH]c(CSc3nc(-c4ccc(F)cc4)cs3)nc2c1 | -3 | 4 | 78*
CCCCn1c(=O)[nH]c(=O)c2c1nc(Cn1ncc(Cl)c(Cl)c1=O)n2CCC | -20 | -7 | 606
C=CCN1C(=O)/C(=C2/Sc3ccccc3N2CC)SC1=S | 5 | -2 | 298
CCn1c(SCC(=O)Nc2ccc(N3CCOCC3)cc2)nnc1-c1ccc(OC)cc1 | -1 | -2 | 328
CCC(C)(C)C1CCc2[nH]nc(C(=O)NCCCNC(=O)OC(C)(C)C)c2C1 (stereo not given) | -11 | -1 | 534
Cc1cc(=O)n2nc(N3CCCC(C(=O)NCCCN4C(C)CCCC4C)C3)sc2n1 (stereo not given) | · | 0 | ·
SMILES | ALR H2O2 inh | Glyco luc inh | T cell modulator
Cc1nnc(SCC(=O)c2ccc(Cl)cc2)n(N)c1=O | 99* | -2 | 314
CCc1nc(Nc2ccccc2)c2oc3ccccc3c2n1 | -11 | 3 | 314
O=C(O)CCC(=O)N1N=C(c2c(-c3ccccc3)c3cc(Cl)ccc3[nH]c2=O)CC1c1cccs1 (stereo not given) | 0 | 1 | 180
COC(=O)c1cccc(C(=O)N2CCCC(Nc3ccc(C)c(C)c3)C2)c1 (stereo not given) | 98* | -1 | 885
O=S(=O)(c1ccc(F)cc1)N1CCN(C(=S)NCC2CCCO2)CC1 (stereo not given) | 0 | -1 | 427
O=C(Nc1nc(-c2ccccn2)cs1)c1ncc(Cl)c(Cl)c1Cl | 12 | 0 | 289
COc1ccc2c(/C=N/Nc3ccc(C(=O)O)cc3)c[nH]c2c1 | 88* | -3 | 194
COc1ccc(/C=C(\C#N)C(=O)Nc2cccnc2)cc1 | -1 | 1 | 623
O=S(=O)(c1ccc(Cl)c(NC(=S)N/N=C/c2ccc(O)cc2)c1)N1CCOCC1 | 99* | -2 | 168
CCOC(=O)c1c(C)oc(=O)c(CC)c1O | · | 4 | ·
CC1(C)NC(=O)N(CC(O)CN(c2ccccc2)S(=O)(=O)c2ccccc2[N+](=O)[O-])C1=O (stereo not given) | · | -2 | 406
Cc1ccc(/C=N/Nc2cccc(C(=O)O)c2)s1 | 98* | -6 | 393
COc1cc(C(=O)Nc2ccc(C)cn2)ccc1OCC(=O)N1CCOCC1 | 18 | 1 | 506
CCCOc1ccc(/C=N/NC(=O)CSc2ccccn2)cc1OC | · | -1 | 256
CC(=O)N1N=C2/C(=C/c3ccccc3)CCCC2C1c1ccccc1 (stereo not given) | -34 | -2 | 71*
CCc1ccc(C(=O)/C=C/Nc2ccc(S(=O)(=O)Nc3onc(C)c3C)cc2)cc1 | 97* | -2 | 0
Cc1cccc(-n2cc(-c3ccccc3)[nH]c2=S)c1 | 77* | 2 | 122
CCCCc1cc(=O)oc2cc(OCC(=O)Nc3ccccn3)ccc12 | 6 | 0 | 261
O=C1CCC(=O)N1c1ccc(S(=O)(=O)N2CCCC2)cc1 | -1 | 1 | 687
O=C(Nc1cccc(-c2nn[nH]n2)c1)c1cccs1 | -2 | 0 | 258
CC(=O)N1CCN(Cc2cc(=O)oc3ccc4ccccc4c23)CC1 | · | 2 | ·
O=C(Nc1nnc(-c2cccnc2)o1)c1cccc([N+](=O)[O-])c1 | 90* | · | 500
COc1cc(/C=N/N2CCN(c3ccccc3OC)CC2)ccc1O | 99* | -1 | 383
CCOC(=O)/C(=N\Nc1cc(Cl)ccc1Cl)N1CCN(CC)CC1 | · | 0 | 231
COc1ccc(-c2ccc(/C=C(\NC(=O)c3ccccc3)C(=O)N3CCOCC3)o2)cc1 | 98* | 5 | 201
SMILES | ALR H2O2 inh | Glyco luc inh | T cell modulator
O=c1c(O)cccc2cc(O)c(O)c(O)c12 | 100* | 3 | 205
CCCN1CCC(Oc2cccc(C(=O)NCCc3ccccc3)c2)CC1 | 10 | -4 | 520
COc1ccc(CN2CCN(S(=O)(=O)c3ccccc3)CC2)c(OC)c1OC | -3 | 0 | 292
O=C1C2C3CCC(O3)C2C(=O)N1c1cc(OCC(F)F)cc([N+](=O)[O-])c1 (stereo not given) | · | 1 | ·
O=c1c(O)c(-c2cc(O)c(O)c(O)c2)oc2cc(O)cc(O)c12 | 99* | 1 | 556
COC(=O)c1cc(S(=O)(=O)N2c3ccccc3CC2C)c[nH]1 (stereo not given) | 8 | -1 | 583
N#Cc1ccc(-c2ccc(OCC3CNC(=O)O3)cc2)cc1 (stereo not given) | -2 | 0 | 91
COc1cccc(/C=N/Nc2nc3ccccc3[nH]2)c1OC | · | -4 | 389
N#Cc1ncc(C(F)(F)F)cc1Sc1ccc(N)cc1 | 82* | -5 | 193
CC(C)(C)c1nc(SCC(=O)Nc2ccc(N3CCOCC3)cc2)c2ccccc2n1 | 98* | 1 | 455
Oc1[nH]c2ccccc2c1C1=NCCCCC1 | 93* | 3 | 145
